Data set [1] is described as follows: Partition coefficient, log D at pH 7.4. The format is physicochemical. The following applies: octanol/water. Summed up: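 Compound in phosphate buffer was shaken with buffer-saturated octanol (3 × 50 inversions). Phases were separated by centrifugation at 300g for 15 min. Both phases were quantified by HPLC, and log D was calculated from peak areas normalized to injection volume.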

The nature of data set [2]: Ratio of drug level in brain to blood in CD Sprague-Dawley rat at 1 mg/kg, iv after 5 mins. Format: ADME, organism-based. The arrangement: dose 1 mg/kg, route intravenous. The following applies: brain and blood. Summed up:
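Male CD Sprague-Dawley rats were dosed iv in DMSO-PEG 200-water (5:45:50). Blood and brain were collected 5 min postdose under terminal isoflurane anesthesia. Blood was protein-precipitated; brain was homogenized and extracted. Parent drug was quantified by LCMS/MS.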

Data set [3] can be described thus: Cmax in CD Sprague-Dawley rat at 3.0 mg/kg, po. Also on record: dose 3 mg/kg, route oral. Format: ADME, organism-based. The following applies: in vivo. Summed up:
(§1)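 Single iv and oral doses given to male CD Sprague-Dawley rats (1 mg/kg iv, 3 mg/kg po) and male Beagle dogs (1 mg/kg iv, 2 mg/kg po). Vehicle was a DMSO-PEG 200-water (5:45:50) solution. Serial and terminal blood samples were taken at time points up to 7, 12 or 24 h postdose.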

Data set [4] can be described thus: Tmax in CD Sprague-Dawley rat at 3.0 mg/kg, po. The format is ADME, organism-based. The arrangement: dose 3 mg/kg, route oral. As to conditions: in vivo. The essentials:
as §1

Data set [5] in a line: Half life in CD Sprague-Dawley rat at 1.0 mg/kg, iv. The arrangement: dose 1 mg/kg, route intravenous. The following applies: in vivo. Format: ADME, organism-based. Summed up:
as §1

A short description of data set [6]: Oral bioavailability in CD Sprague-Dawley rat at 3.0 mg/kg, po. Format: ADME, organism-based. The following applies: in vivo. Summed up:
as §1

A short description of data set [7]: Volume of distribution in CD Sprague-Dawley rat at 1.0 mg/kg, iv. Format: ADME, organism-based. The arrangement: dose 1 mg/kg, route intravenous. The following applies: in vivo. The essentials: as §1
A short description of data set [8]: AUC in CD Sprague-Dawley rat at 3.0 mg/kg, po. The format is ADME, organism-based. Also on record: dose 3 mg/kg, route oral. The following applies: plasma. The essentials:
as §1

The nature of data set [9]: AUC in CD Sprague-Dawley rat at 1.0 mg/kg, iv. The format is ADME, organism-based. The arrangement: dose 1 mg/kg, route intravenous. As to conditions: plasma. Summed up:
as §1

Data set [10] in a line: Tmax in CD Sprague-Dawley rat at 1.0 mg/kg, iv. Format: ADME, organism-based. The arrangement: dose 1 mg/kg, route intravenous. As to conditions: in vivo. Summed up: as §1
Data set [11] is described as follows: Clearance in CD Sprague-Dawley rat at 1.0 mg/kg, iv. Format: ADME, organism-based. As to conditions: in vivo. The arrangement: dose 1 mg/kg, route intravenous. The essentials: as §1
The nature of data set [12]: Cmax in CD Sprague-Dawley rat at 1.0 mg/kg, iv. The format is ADME, organism-based. The arrangement: dose 1 mg/kg, route intravenous. The following applies: in vivo. Summed up: as §1
Data set [13] can be described thus: Volume of distribution in Beagle dog at 1.0 mg/kg, iv. The format is ADME, organism-based, Canis lupus familiaris. The arrangement: dose 1 mg/kg, route intravenous. As to conditions: in vivo. The essentials:
as §1

The nature of data set [14]: Clearance in Beagle dog at 1.0 mg/kg, iv. The format is ADME, organism-based, Canis lupus familiaris. Also on record: dose 1 mg/kg, route intravenous. The following applies: in vivo. Summed up:
as §1

Data set [15] in a line: Half life in Beagle dog at 1.0 mg/kg, iv. The format is ADME, organism-based, Canis lupus familiaris. Also on record: dose 1 mg/kg, route intravenous. As to conditions: in vivo. Summed up: as §1

From ChEMBL document CHEMBL1138361, “4-acyl-1-(4-aminoalkoxyphenyl)-2-ketopiperazines as a novel class of non-brain-penetrant histamine H3 receptor antagonists” (J Med Chem, 2007) come the findings set out here.

As a reminder, the logD is the decadic logarithm of the distribution of all forms, ionised or not, between an organic phase and buffer at a given pH. Read a low logD as lower lipophilicity. The Kp is tissue or fluid exposure divided by exposure in the circulation. Broadly, the Cmax is the maximum level reached in the sampled fluid or tissue. For orientation: Tmax means the time at which the peak concentration occurs. The term half-life denotes the time needed for the level to fall by half in the phase considered. Read a high half-life as slow decline. What is called bioavailability is dose-corrected exposure relative to a reference, in per cent. The low end stands for little systemic uptake, the high end for much systemic uptake. For orientation: Vd means the apparent volume that relates the amount in the body to the concentration in plasma or blood. A higher Vd goes with wide distribution into tissue. The AUC is concentration integrated over time. As a reminder, the clearance is the volume of plasma or blood freed of the substance per unit of time. Lower therefore signals inefficient removal. The term Log D denotes the decadic logarithm of the distribution of all forms, ionised or not, between an organic phase and buffer at a given pH.

Compound `O=C(c1cc(F)cc(F)c1)N1CCN(c2ccc(OC3CCN(C4CCC4)CC3)cc2)C(=O)C1` showed a logD in data set [1] of 0.99.

With `O=C(c1ccccc1)N1CCN(c2ccc(OC3CCN(C4CCC4)CC3)cc2)C(=O)C1`, the logD in data set [1] was determined as 0.73.

In data set [1], `Cc1ccc(C(=O)N2CCN(c3ccc(OC4CCN(C5CCC5)CC4)cc3)C(=O)C2)cc1` displayed a logD of 1.3.

In data set [1], `O=C(c1cnn2cccnc12)N1CCN(c2ccc(OCCCN3CCCCC3)cc2)C(=O)C1` showed a logD of -1.1.

In turn, `Cl.O=C(c1ccc(Cl)cc1)N1CCN(c2ccc(OC3CCN(C4CCC4)CC3)cc2)C(=O)C1` gave a logD in data set [1] of 1.51. The Kp at 5 min in data set [2] is 0.4.

Take `O=C(c1ccc(F)cc1F)N1CCN(c2ccc(OCCCN3CCCCCC3)cc2)C(=O)C1`: the logD in data set [1] is 0.15.

Take `O=C(c1ccc(C(=O)N2CCN(c3ccc(OC4CCN(C5CCC5)CC4)cc3)C(=O)C2)cc1)N1CCC1.O=CO`: the logD in data set [1] was -0.29. For the same compound, the Kp at 5 min in data set [2] amounted to 0.1.

In [1], `CC(C)N1CCC(Oc2ccc(N3CCN(C(=O)c4ccc(F)cc4F)CC3=O)cc2)CC1` registered a logD of -0.05.

In data set [1], `O=C(c1ccc(F)cc1F)N1CCN(c2ccc(OC3CCN(C4CCC4)CC3)cc2)C(=O)C1` had a logD of 0.95.

Regarding `C[C@H]1CCCN1CCCOc1ccc(N2CCN(C(=O)c3cc(F)cc(F)c3)CC2=O)cc1`, the logD in data set [1] was determined as 0.09.

As to `Cc1ccc(C(=O)N2CCN(c3ccc(OCCCN4CCCCC4)cc3)C(=O)C2)cc1`, the logD in data set [1] was determined as 0.48.

Turning to `C[C@@H]1CCCN1CCCOc1ccc(N2CCN(C(=O)c3ccc(F)cc3)CC2=O)cc1`, the logD in data set [1] was -0.13.

As to `O=C(c1ccncc1)N1CCN(c2ccc(OCCCN3CCCCC3)cc2)C(=O)C1`, the logD in data set [1] is -1.6.

In the case of `C[C@@H]1CCCN1CCCOc1ccc(N2CCN(C(=O)c3ccc(C#N)cc3)CC2=O)cc1.O=CO`, the figures for the Cmax in data set [3] and in data set [12] were 52 ng/mL and 729 ng/mL, respectively. In addition, the results for the Tmax in [4] and in data set [10] were 7 h and 4.8 min, respectively. For the same compound, the half-life in data set [5] is 1.8 h. The compound further displayed a bioavailability in data set [6] of 7%. In addition, the Vd in data set [7] is 2.1 L/kg. In data set [1], this compound displayed a logD of -0.59. For the same compound, the AUC in data set [8] is 441 ng·h/mL; in [9] it was 1190 ng·h/mL. In addition, in [11], the clearance turned out to be 13 mL/min/kg.

As to `CS(=O)(=O)c1cccc(C(=O)N2CCN(c3ccc(OCCCN4CCCCC4)cc3)C(=O)C2)c1`, the logD in data set [1] is -1.22.

In turn, `O=C(c1ccc(F)cc1)N1CCN(c2ccc(OCCCN3CCCCCC3)cc2)C(=O)C1` showed a logD in data set [1] of -0.47.

Turning to `N#Cc1ccc(C(=O)N2CCN(c3ccc(OCCCN4CCCCC4)cc3)C(=O)C2)cc1`, in data set [1], the log distribution coefficient (logD) was -0.38.

`O=C(c1ccc(F)cc1F)N1CCN(c2ccc(OCCCN3CCCC3)cc2)C(=O)C1`: the logD in data set [1] is -0.45.

`CS(=O)(=O)c1ccc(C(=O)N2CCN(c3ccc(OC4CCN(C5CCC5)CC4)cc3)C(=O)C2)cc1.O=CO` had a Cmax in [3] of 10 ng/mL. Moreover, the Tmax in data set [4] was 4 h. The compound also yielded a logD in data set [1] of -0.38. The AUC in data set [8] turned out to be 67 ng·h/mL.

For the compound `N#Cc1ccc(C(=O)N2CCN(c3ccc(OC4CCN(C5CCCC5)CC4)cc3)C(=O)C2)cc1`, the pH-dependent lipophilicity (logD) in data set [1] amounted to 0.37.

`O=C(c1cc(F)cc(F)c1)N1CCN(c2ccc(OCCCN3CCCC3)cc2)C(=O)C1`: the logD in [1] is -0.38.

In data set [1], `O=C(c1ccc(F)cc1F)N1CCN(c2ccc(OC3CCN(C4CCCC4)CC3)cc2)C(=O)C1` returned a logD of 0.96.

`O=C(c1ccccc1)N1CCN(c2ccc(OCCCN3CCCCC3)cc2)C(=O)C1`: the log distribution coefficient (logD) in data set [1] is -0.09.

In turn, `CC(C)N1CCC(Oc2ccc(N3CCN(C(=O)c4cc(F)cc(F)c4)CC3=O)cc2)CC1` returned a logD in data set [1] of 0.06.

In data set [1], `O=C(c1cc(F)cc(F)c1)N1CCN(c2ccc(OCCCN3CCCCC3)cc2)C(=O)C1` had a logD of 0.2.

For `O=C(c1ccc(Cl)cc1)N1CCN(c2ccc(OC3CCN(C4CCCC4)CC3)cc2)C(=O)C1`, the logD in data set [1] stood at 1.52.

As for `O=C(c1ccc(F)cc1)N1CCN(c2ccc(OC3CCN(C4CCCC4)CC3)cc2)C(=O)C1`, in [1], the logD came to 0.88.

Turning to `O=C(c1cc(F)cc(F)c1)N1CCN(c2ccc(OCCCN3CCCCCC3)cc2)C(=O)C1`, in data set [1], the logD is 0.24.

In [1], `C[C@H]1CCCN1CCCOc1ccc(N2CCN(C(=O)c3ccc(F)cc3)CC2=O)cc1` registered a logD of -0.18.

With `CS(=O)(=O)c1ccc(C(=O)N2CCN(c3ccc(OCCCN4CCCCC4)cc3)C(=O)C2)cc1`, in data set [1], the logD was -1.19.

On to `C[C@H]1CCCN1CCCOc1ccc(N2CCN(C(=O)c3ccc(C#N)cc3)CC2=O)cc1`, for which, in data set [1], the logD was -0.6.

For the compound `O=C(c1ccc(F)cc1)N1CCN(c2ccc(OCCCN3CCCC3)cc2)C(=O)C1.O=CO`, the results for the Cmax in data set [3] and in data set [12] were 40 ng/mL and 342 ng/mL, respectively. Also, the time of peak concentration (Tmax) in [4] came to 7 h; in data set [10], 4.8 min. In [5], this compound showed a half-life of 1.3 h. Besides, the Vd in [7] amounted to 2 L/kg. This compound also yielded a logD in [1] of 0.14. The AUC stood at 355 ng·h/mL in [8] and 536 ng·h/mL in data set [9]. In addition, the clearance in data set [11] came out at 31 mL/min/kg.

The compound `CC(C)(C)C(=O)N1CCN(c2ccc(OCCCN3CCCCC3)cc2)C(=O)C1.Cl` returned a logD in [1] of -0.02. For the same compound, in [2], the Kp at 5 min is 0.1.

Take `N#Cc1ccc(C(=O)N2CCN(c3ccc(OCCCN4CCCCCC4)cc3)C(=O)C2)cc1`: in data set [1], the logD is -0.39.

`O=C(c1ccc(C(=O)N2CCN(c3ccc(OCCCN4CCCCC4)cc3)C(=O)C2)cc1)N1CCC1` gave a logD in data set [1] of -0.95.

In the case of `C[C@H]1CCCN1CCCOc1ccc(N2CCN(C(=O)c3ccc(F)cc3F)CC2=O)cc1`, the logD in data set [1] was -0.13.

For `CS(=O)(=O)c1cccc(C(=O)N2CCN(c3ccc(OC4CCN(C5CCCC5)CC4)cc3)C(=O)C2)c1`, the logD in data set [1] is -0.41.

`N#Cc1ccc(C(=O)N2CCN(c3ccc(OCCCN4CCCC4)cc3)C(=O)C2)cc1`: in [1], the logD was -1.07.

The compound `O=C(c1ccc(F)cc1)N1CCN(c2ccc(OCCCN3CCCCC3)cc2)C(=O)C1` gave a Vd in data set [13] of 2.9 L/kg. Also, the “Log D” value in data set [1] is 0.11. The compound also registered a clearance in data set [14] of 9 mL/min/kg. The same compound gave a half-life in data set [15] of 4.3 h.

Consider `O=C(c1ccc(F)cc1F)N1CCN(c2ccc(OCCCN3CCCCC3)cc2)C(=O)C1`, for which the logD in [1] stood at 0.1.

Regarding `O=C(c1cc(F)cc(F)c1)N1CCN(c2ccc(OC3CCN(C4CCCC4)CC3)cc2)C(=O)C1`, the logD in data set [1] came out at 1.03.

Regarding `CS(=O)(=O)c1ccc(C(=O)N2CCN(c3ccc(OC4CCN(C5CCCC5)CC4)cc3)C(=O)C2)cc1`, the pH-dependent lipophilicity (logD) in data set [1] was -0.46.

On to `CC(C)N1CCC(Oc2ccc(N3CCN(C(=O)c4ccc(C#N)cc4)CC3=O)cc2)CC1`, for which, in data set [1], the logD was -0.64.

Take `C[C@@H]1CCCN1CCCOc1ccc(N2CCN(C(=O)c3cc(F)cc(F)c3)CC2=O)cc1`: in data set [1], the logD was -0.02.
